Data reported in ChEMBL document CHEMBL3045798, “Toxic reactivity of wheat (Triticum aestivum) plants to herbicide isoproturon” (J Agric Food Chem, 2008).
In brackets after ≈: the same amount, converted by molar mass.

Columns and labels:
Triticum aestivum [1] = test: Induction of lipid peroxidation in Triticum aestivum cv. Ning 13 (wheat) seedlings assessed as increase in TBARS level in leaves grown on soils containing compound for 10 days relative to untreated control; type: organism-based; details: in vivo, 240 h
Summary of the method: (§1)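 Seedlings grown 10 days in soil at 0–20 mg/kg. Frozen tissue (0.5 g) ground in 0.1% TCA, spun; supernatant heated 30 min in boiling water with 0.5% TBA in 20% TCA. A532 minus A600 read; TBARS calculated with ε 155 mM-1 cm-1. Mean ± SD, n = 3.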

Triticum aestivum [2] = test: Reduction in APX activity in roots of Triticum aestivum cv. Ning 13 (wheat) seedlings grown on soils containing compound at 20 mg/kg for 10 days relative to untreated control; type: ADME, organism-based; set-up: dose 20 mg/kg; details: in vivo, 240 h
Triticum aestivum [3] = test: Reduction in APX activity in leaves of Triticum aestivum cv. Ning 13 (wheat) seedlings grown on soils containing compound at 20 mg/kg for 10 days relative to untreated control; type: ADME, organism-based; set-up: dose 20 mg/kg; details: in vivo, 240 h
Triticum aestivum [4] = test: Induction of changes in GST activity in leaves of Triticum aestivum cv. Ning 13 (wheat) seedlings grown on soils containing compound at 2 to 20 mg/kg for 10 days by CDNB dye based assay relative to untreated control; type: organism-based; set-up: dose 2-20 mg/kg; details: in vivo, 240 h
[5] = Solubility in water at 20 degC; type: physicochemical
Triticum aestivum [6] = test: Reduction in CAT activity in leaves of Triticum aestivum cv. Ning 13 (wheat) seedlings grown on soils containing compound at 2 to 20 mg/kg for 10 days by H2O2 consumption assay relative to untreated control; type: ADME, organism-based; set-up: dose 2-20 mg/kg; details: in vivo, 240 h
Triticum aestivum [7] = test: Increase in POD activity in leaves of Triticum aestivum cv. Ning 13 (wheat) seedlings grown on soils containing compound at 5 to 10 mg/kg for 10 days by guaiacol oxidation relative to untreated control; type: ADME, organism-based; set-up: dose 5-10 mg/kg; details: in vivo, 240 h
Summary of the method: (§2)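 Crude leaf or root extract (Tris-HCl pH 7.8, EDTA, PVP; 15000g) from seedlings grown 10 days in soil with 0–20 mg/kg herbicide. Guaiacol oxidation read at 470 nm for 1 min in 100 mM potassium phosphate pH 7.0, 20 mM guaiacol, 10 mM H2O2. Mean ± SD, n = 3.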

Triticum aestivum [8] = test: Toxicity in Triticum aestivum cv. Ning 13 (wheat) seedlings assessed as reduction in shoot elongation grown on soils containing compound at 20 mg/kg for 10 days relative to untreated control; type: organism-based; set-up: dose 20 mg/kg; scale not given: the % may be the effect or the level left; details: in vivo, 240 h
Summary of the method: (§3)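 Surface-sterilized seeds germinated 8 h at 25 °C, then grown 10 days (third leaf) in soil at 0, 2, 3.5, 5, 10, 20 mg/kg, watered to 60–70% water content, 12 h photoperiod, 300 µmol photons m-2 s-1, 25/20 °C. Elongation measured; dry mass after 70 °C for 72 h. Mean ± SD, n = 3.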

Triticum aestivum [9] = test: Increase in POD activity in roots of Triticum aestivum cv. Ning 13 (wheat) seedlings grown on soils containing compound at 5 to 10 mg/kg for 10 days by guaiacol oxidation relative to untreated control; type: ADME, organism-based; set-up: dose 5-10 mg/kg; details: in vivo, 240 h; summary of the method: as §2
Triticum aestivum [10] = test: Reduction in CAT activity in roots of Triticum aestivum cv. Ning 13 (wheat) seedlings grown on soils containing compound at 10 to 20 mg/kg for 10 days by H2O2 consumption assay relative to untreated control; type: ADME, organism-based; set-up: dose 10-20 mg/kg; details: in vivo, 240 h
Triticum aestivum [11] = test: Toxicity in Triticum aestivum cv. Ning 13 (wheat) seedlings assessed as reduction in chlorophyll content in leaves grown on soils containing compound at 2 mg/kg for 10 days relative to untreated control; type: organism-based; set-up: dose 2 mg/kg; scale not given: the % may be the effect or the level left; details: in vivo, 240 h
Summary of the method: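 Fresh leaf (0.1 g) from 10-day seedlings in spiked soil extracted in 80% acetone (pH 7.8, phosphate), spun 500g 10 min. Total chlorophyll calculated spectrophotometrically. Mean ± SD, n = 3.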

Triticum aestivum [12] = test: Reduction in SOD activity in roots of Triticum aestivum cv. Ning 13 (wheat) seedlings grown on soils containing compound at 10 to 20 mg/kg for 10 days by NBT dye reduction assay relative to untreated control; type: ADME, organism-based; set-up: dose 10-20 mg/kg; details: in vivo, 240 h
Summary of the method: (§4)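 Root crude extract from 10-day seedlings in soil at 0–20 mg/kg. Inhibition of NBT photoreduction in 50 mM phosphate pH 7.8 with 10 mM methionine and riboflavin, read at 560 nm. One unit inhibits NBT photoreduction to formazan by 50%. Mean ± SD, n = 3.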

Triticum aestivum [13] = test: Reduction in SOD activity in shoots of Triticum aestivum cv. Ning 13 (wheat) seedlings grown on soils containing compound at 10 to 20 mg/kg for 10 days by PAGE method assay relative to untreated control; type: ADME, organism-based; set-up: dose 10-20 mg/kg; details: in vivo, 240 h
Triticum aestivum [14] = test: Reduction in CAT isoforms activity in roots of Triticum aestivum cv. Ning 13 (wheat) seedlings grown on soils containing compound at 10 to 20 mg/kg for 10 days by PAGE method assay relative to untreated control; type: ADME, organism-based; set-up: dose 10-20 mg/kg; details: in vivo, 240 h
Summary of the method: (§5)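 Native PAGE, 5% stacking/10% separating gel, run at 4 °C (10 mA, then 15 mA), of tissue extracts from seedlings grown 10 days in soil at 0, 2, 3.5, 5, 10, 20 mg/kg. CAT bands: gel soaked in water 15 min, then 0.03% H2O2 25 min, washed, stained with 1% potassium ferricyanide plus 1% ferric chloride.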

Triticum aestivum [15] = test: Increase in APX activity in roots of Triticum aestivum cv. Ning 13 (wheat) seedlings grown on soils containing compound at 5 to 10 mg/kg for 10 days relative to untreated control; type: ADME, organism-based; set-up: dose 5-10 mg/kg; details: in vivo, 240 h
Triticum aestivum [16] = test: Reduction in CAT isoforms activity in leaves of Triticum aestivum cv. Ning 13 (wheat) seedlings grown on soils containing compound at 2 to 20 mg/kg for 10 days by PAGE method assay relative to untreated control; type: ADME, organism-based; set-up: dose 2-20 mg/kg; details: in vivo, 240 h; summary of the method: as §5
Triticum aestivum [17] = test: Increase in APX activity in leaves of Triticum aestivum cv. Ning 13 (wheat) seedlings grown on soils containing compound at 5 to 10 mg/kg for 10 days relative to untreated control; type: ADME, organism-based; set-up: dose 5-10 mg/kg; details: in vivo, 240 h
Triticum aestivum [18] = test: Toxicity in Triticum aestivum cv. Ning 13 (wheat) seedlings assessed as reduction in root length grown on soils containing compound at 20 mg/kg for 10 days relative to untreated control; type: organism-based; set-up: dose 20 mg/kg; scale not given: the % may be the effect or the level left; details: in vivo, 240 h; summary of the method: as §3
Triticum aestivum [19] = test: Increase in POD isoforms 1 to 5 activity in roots of Triticum aestivum cv. Ning 13 (wheat) seedlings grown on soils containing compound at 3.5 to 10 mg/kg for 10 days by PAGE method assay relative to untreated control; type: ADME, organism-based; set-up: dose 3.5-10 mg/kg; details: in vivo, 240 h
Triticum aestivum [20] = test: Reduction in POD activity in leaves of Triticum aestivum cv. Ning 13 (wheat) seedlings grown on soils containing compound at 20 mg/kg for 10 days by guaiacol oxidation relative to untreated control; type: ADME, organism-based; set-up: dose 20 mg/kg; details: in vivo, 240 h; summary of the method: as §2
Triticum aestivum [21] = test: Increase in CAT activity in roots of Triticum aestivum cv. Ning 13 (wheat) seedlings grown on soils containing compound at 2 to 5 mg/kg for 10 days by H2O2 consumption assay relative to untreated control; type: ADME, organism-based; set-up: dose 2-5 mg/kg; details: in vivo, 240 h
Triticum aestivum [22] = test: Toxicity in Triticum aestivum cv. Ning 13 (wheat) seedlings assessed as inhibition of shoot growth measured as dry weight grown on soils containing compound at 2 to 20 mg/kg for 10 days; type: organism-based; set-up: dose 2-20 mg/kg; details: in vivo, 240 h; summary of the method: as §3
Triticum aestivum [23] = test: Increase in SOD activity in shoots of Triticum aestivum cv. Ning 13 (wheat) seedlings grown on soils containing compound at 2 to 10 mg/kg for 10 days by PAGE method assay relative to untreated control; type: ADME, organism-based; set-up: dose 2-10 mg/kg; details: in vivo, 240 h
Triticum aestivum [24] = test: Increase in CAT isoforms activity in roots of Triticum aestivum cv. Ning 13 (wheat) seedlings grown on soils containing compound at 2 to 5 mg/kg for 10 days by PAGE method assay relative to untreated control; type: ADME, organism-based; set-up: dose 2-5 mg/kg; details: in vivo, 240 h; summary of the method: as §5
Triticum aestivum [25] = test: Reduction in POD activity in roots of Triticum aestivum cv. Ning 13 (wheat) seedlings grown on soils containing compound at 20 mg/kg for 10 days by guaiacol oxidation relative to untreated control; type: ADME, organism-based; set-up: dose 20 mg/kg; details: in vivo, 240 h; summary of the method: as §2
Triticum aestivum [26] = test: Increase in SOD activity in roots of Triticum aestivum cv. Ning 13 (wheat) seedings grown on soils containing compound at 2 to 10 mg/kg for 10 days by PAGE method assay relative to untreated control; type: ADME, organism-based; set-up: dose 2-10 mg/kg; details: in vivo, 240 h
Triticum aestivum [27] = test: Induction of lipid peroxidation in Triticum aestivum cv. Ning 13 (wheat) seedlings assessed as increase in TBARS level in roots grown on soils containing compound at 2 to 20 mg/kg for 10 days relative to untreated control; type: organism-based; set-up: dose 2-20 mg/kg; details: in vivo, 240 h; summary of the method: as §1
Triticum aestivum [28] = test: Reduction in SOD activity in roots of Triticum aestivum cv. Ning 13 (wheat) seedlings grown on soils containing compound at 10 to 20 mg/kg for 10 days by PAGE method assay relative to untreated control; type: ADME, organism-based; set-up: dose 10-20 mg/kg; details: in vivo, 240 h
Triticum aestivum [29] = test: Induction of lipid peroxidation in Triticum aestivum cv. Ning 13 (wheat) seedlings assessed as increase in TBARS level in leaves grown on soils containing compound at 10 mg/kg for 10 days relative to untreated control; type: organism-based; set-up: dose 10 mg/kg; details: in vivo, 240 h
Summary of the method: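 Wheat seeds surface-sterilized (5% hypochlorite, 10 min), germinated 8 h at 25 °C, sown in sieved field soil spiked with herbicide (0–20 mg/kg), watered to 60–70% water content, grown 10 days (12 h photoperiod, 25/20 °C). Fresh leaf (0.5 g) ground in 0.1% TCA, supernatant boiled 30 min with 0.5% TBA in 20% TCA; A532 minus A600, ε 155 mM-1 cm-1; n=3.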

Triticum aestivum [30] = test: Increase in SOD activity in roots of Triticum aestivum cv. Ning 13 (wheat) seedlings grown on soils containing compound at 2 to 10 mg/kg for 10 days by NBT dye reduction assay relative to untreated control; type: ADME, organism-based; set-up: dose 2-10 mg/kg; details: in vivo, 240 h; summary of the method: as §4
Triticum aestivum [31] = test: Induction of changes in GST activity in roots of Triticum aestivum cv. Ning 13 (wheat) seedlings grown on soils containing compound at 2 to 20 mg/kg for 10 days by CDNB dye based assay relative to untreated control; type: organism-based; set-up: dose 2-20 mg/kg; details: in vivo, 240 h
Summary of the method: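 Tissue extract from 10-day seedlings in soil with 0–20 mg/kg. Reaction: 100 mM potassium phosphate pH 7, 1 mM GSH, 1 mM CDNB (final; added last to start). Absorbance increase at 340 nm tracked over 15 min. Mean ± SD, n = 3.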

CC(C)c1ccc(NC(=O)N(C)C)cc1 [ISOPROTURON]
Activity (Triticum aestivum [1]): Dose-dependent effect
Activity (Triticum aestivum [2]): Toxic
Activity (Triticum aestivum [3]): Toxic
Activity (Triticum aestivum [4]): Toxic
solubility [5]: 55 µg/mL (≈ 267 µM)
Activity (Triticum aestivum [6]): Dose-dependent effect
Activity (Triticum aestivum [7]): Toxic
Activity (Triticum aestivum [8]): 32%
Activity (Triticum aestivum [9]): Toxic
Activity (Triticum aestivum [10]): Toxic
Activity (Triticum aestivum [11]): 11%
Activity (Triticum aestivum [12]): Toxic
Activity (Triticum aestivum [13]): Toxic
Activity (Triticum aestivum [14]): Toxic
Activity (Triticum aestivum [15]): Toxic
Activity (Triticum aestivum [16]): Dose-dependent effect
Activity (Triticum aestivum [17]): Toxic
Activity (Triticum aestivum [18]): 44%
Activity (Triticum aestivum [19]): Toxic
Activity (Triticum aestivum [20]): Toxic
Activity (Triticum aestivum [21]): Toxic
Activity (Triticum aestivum [22]): Toxic
Activity (Triticum aestivum [23]): Toxic
Activity (Triticum aestivum [24]): Toxic
Activity (Triticum aestivum [25]): Toxic
Activity (Triticum aestivum [26]): Toxic
Activity (Triticum aestivum [27]): Non-toxic
Activity (Triticum aestivum [28]): Toxic
fold change (FC) (Triticum aestivum [29]): > 2
Activity (Triticum aestivum [30]): Dose-dependent effect
Activity (Triticum aestivum [31]): Toxic
